Measurements reported in ChEMBL document CHEMBL2021854, “2-Aminopyrimidine based 4-aminoquinoline anti-plasmodial agents. Synthesis, biological activity, structure-activity relationship and mode of action studies” (Eur J Med Chem, 2012).

Tests used:
[1] = system: Plasmodium falciparum; test: Antiplasmodial activity chloroquine-sensitive Plasmodium falciparum 3D7 infected in human A+ erythrocytes assessed as inhibition of [3H]-hypoxanthine incorporation after 24 hrs by scintillation counting; type: functional, organism-based
[2] = system: Plasmodium falciparum; test: Antiplasmodial activity chloroquine-resistant Plasmodium falciparum K1 infected in human A+ erythrocytes assessed as inhibition of [3H]-hypoxanthine incorporation after 24 hrs by scintillation counting; type: functional, organism-based
[3] = system: MDCK; test: Cytotoxicity against MDCK cells assessed as cell viability by colorimetric formazan-based MTS assay; parameters: species or system Canis lupus familiaris; settings: dog, mdck
Outline: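 Cytotoxicity on MDCK cells; 50% cytotoxic concentration from cell viability measured by colorimetric formazan-based MTS assay.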

[4] = Selectivity index, ratio of CC50 for MDCK cells to IC50 for chloroquine-resistant Plasmodium falciparum K1; type: functional
Outline: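 Selectivity index computed as MTS-based CC50 on MDCK cells divided by IC50 against P. falciparum K1.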

[5] = Cytotoxicity against african green monkey Vero cells assessed as minimum compound concentration required to causes microscopically detectable alteration of normal cell morphology; type: cell-based; settings: chlorocebus sabaeus
Outline: (§1)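 Confluent, non-proliferating cell cultures were exposed to the compounds. The endpoint was the minimum concentration producing a microscopically detectable alteration of normal cell morphology.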

[6] = system: Human respirovirus 3; test: Antiviral activity against Parainfluenza-3 virus infected in african green monkey Vero cells assessed as inhibition of virus-induced cytopathogenicity after 4 days; type: functional, organism-based; settings: Human respirovirus 3, Vero, 96 h
Outline: (§2)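 Confluent HEL, Vero or HeLa monolayers were inoculated with 100 CCID50 of virus in the presence of varying concentrations of compound. Cytopathicity was scored when it reached completion in untreated, virus-infected control cultures.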

[7] = system: Mammalian orthoreovirus 1; test: Antiviral activity against Reovirus-1 infected in african green monkey Vero cells assessed as inhibition of virus-induced cytopathogenicity after 4 days; type: functional, organism-based; settings: Mammalian orthoreovirus 1, Vero, 96 h; outline: as §2
[8] = system: Sindbis virus; test: Antiviral activity against Sindbis virus infected in african green monkey Vero cells assessed as inhibition of virus-induced cytopathogenicity after 4 days; type: functional, organism-based; settings: 96 h; outline: as §2
[9] = system: Coxsackievirus B4; test: Antiviral activity against Coxsackie virus B4 infected in african green monkey Vero cells assessed as inhibition of virus-induced cytopathogenicity after 4 days; type: functional, organism-based; settings: Enterovirus B, 96 h; outline: as §2
[10] = system: Punta Toro virus; test: Antiviral activity against Punta Toro virus infected in african green monkey Vero cells assessed as inhibition of virus-induced cytopathogenicity after 4 days; type: functional, organism-based; settings: 96 h; outline: as §2
[11] = system: Human alphaherpesvirus 2; test: Antiviral activity against HSV2 G infected in HEL cells assessed as inhibition of virus-induced cytopathogenicity after 4 days; type: functional, organism-based; settings: Human alphaherpesvirus 2, strain G, 96 h; outline: as §2
[12] = system: Vesicular stomatitis virus; test: Antiviral activity against Vesicular stomatitis virus infected in HEL cells assessed as inhibition of virus-induced cytopathogenicity after 4 days; type: functional, organism-based; settings: 96 h
Outline: (§3)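 Confluent HEL or HeLa monolayers infected with 100 CCID50 of virus in the presence of varying compound concentrations.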

[13] = system: Human alphaherpesvirus 1; test: Antiviral activity against thymidine kinase-deficient acyclovir-resistant HSV1 KOS infected in HEL cells assessed as inhibition of virus-induced cytopathogenicity after 4 days; type: functional, organism-based; settings: Human alphaherpesvirus 1, KOS, 96 h; outline: as §3
[14] = Cytotoxicity against human HEL cells assessed as minimum compound concentration required to causes microscopically detectable alteration of normal cell morphology; type: cell-based; outline: as §1
[15] = system: Vesicular stomatitis virus; test: Antiviral activity against Vesicular stomatitis virus infected in HeLa cells assessed as inhibition of virus-induced cytopathogenicity after 4 days; type: functional, organism-based; settings: 96 h; outline: as §3
[16] = system: Respiratory syncytial virus; test: Antiviral activity against Respiratory syncytial virus infected in human HeLa cells assessed as inhibition of virus-induced cytopathogenicity after 4 days; type: functional, organism-based; settings: 96 h; outline: as §2
[17] = system: Influenza A virus; test: Antiviral activity against Influenza A virus H3N2 infected in MDCK cells assessed as reduction visual scoring of virus-induced cytopathogenicity after 4 days; type: functional, organism-based; settings: 96 h
Outline: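 MDCK monolayers infected with 100 CCID50 of influenza A (H1N1 or H3N2) or influenza B, with varying compound concentrations. Cytopathicity read when untreated infected controls reached complete CPE.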

[18] = system: Influenza A virus; test: Antiviral activity against Influenza A virus H3N2 infected in MDCK cells assessed as inhibition of virus-induced cytopathogenicity after 4 days by colorimetric formazan-based MTS assay; type: functional, organism-based; settings: 96 h
[19] = system: Influenza B virus; test: Antiviral activity against Influenza B virus infected in MDCK cells assessed as inhibition of virus-induced cytopathogenicity after 4 days by colorimetric formazan-based MTS assay; type: functional, organism-based; settings: 96 h
[20] = system: Human betaherpesvirus 5; test: Antiviral activity against Cytomegalovirus AD-169 infected in HEL cells assessed as inhibition of virus plaque formation after 4 days; type: functional, organism-based; settings: Human betaherpesvirus 5, AD169, HEL, 96 h
[21] = system: HeLa; test: Cytotoxicity against human HeLa cells assessed as cell viability by colorimetric formazan-based MTS assay
[22] = system: Human alphaherpesvirus 3; test: Antiviral activity against […] expressing thymidine kinase infected in HEL cells assessed as reduction of virus plaque formation after 4 days; type: functional, cell-based; settings: Human alphaherpesvirus 3, strain Oka vaccine, 96 h
[23] = system: Human alphaherpesvirus 3; test: Antiviral activity against thymidine kinase-deficient […] infected in HEL cells assessed as reduction of virus plaque formation after 4 days; type: functional, organism-based; settings: Human alphaherpesvirus 3, 07-1, HEL, 96 h
[24] = Cytotoxicity against cat CRFK cells assessed as cell viability by colorimetric formazan-based MTS assay; parameters: species or system Felis catus; settings: crfk
[25] = system: Felid alphaherpesvirus 1; test: Antiviral activity against Feline herpesvirus infected in cat CRFK cells assessed as inhibition of virus-induced cytopathic effect after 4 days by colorimetric formazan-based MTS assay; type: functional, organism-based; settings: Felid alphaherpesvirus 1, CRFK, 96 h
[26] = system: Human immunodeficiency virus 1; test: Antiviral activity against HIV1 infected in human CEM cells assessed as inhibition of virus-induced cytopathic effect after 4 days; type: functional, organism-based; settings: Human immunodeficiency virus 1, CCRF-CEM, 96 h
Outline: (§4)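 CEM T-lymphocytes (~3 × 10^5 cells/ml) were infected with HIV-1 IIIB or HIV-2 ROD at ~100 CCID50, then immediately plated with a range of compound concentrations. Giant cell formation was scored microscopically after 4 days at 37 °C. Cytostatic activity was tested in parallel in uninfected CEM cells.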

[27] = system: Human immunodeficiency virus 2; test: Antiviral activity against HIV2 infected in human CEM cells assessed as inhibition of virus-induced cytopathic effect after 4 days; type: functional, organism-based; settings: Human immunodeficiency virus 2, CCRF-CEM, 96 h; outline: as §4
[28] = system: Nucleic Acid; test: Binding affinity to calf thymus DNA after 5 mins by spectrofluorometric analysis; type: nucleic-acid assay; settings: Bos taurus
Outline: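 Steady-state fluorescence titration at ambient temperature: compound held at 30 μM while DNA was varied (0.3–70 μM), working solutions diluted in methanol. Excitation 320 nm, emission 380 nm, slit 5 nm. Log K was calculated from quenching of the 380 nm emission.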

[29] = Inhibition of beta-hematin formation assessed as Ferriprotoporphyrin IX biomineralisation at 1 mg/ml after 24 hrs; type: functional
Outline: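 Hemin chloride (0.5 mg/ml in DMSO) mixed with 0.5 M sodium acetate buffer pH 4.4 and drug or solvent control, incubated 37 °C for 24 h. Pellet washed with DMSO to remove unreacted hemin, dissolved in 0.1 N NaOH, absorbance read at 405 nm; percent inhibition relative to control. Highest concentration tested 1 mg/ml.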

[30] = system: Nucleic Acid; test: Binding affinity to calf thymus DNA assessed as melting temperature; type: nucleic-acid assay; settings: Bos taurus
Outline: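 CT DNA (151 μM NP) was heated with or without compound at a 5:1 DNA:drug ratio in 40% DMSO/TE buffer pH 7.4 with 0.5 mM NaCl. Absorbance at 260 nm was followed with a 0.5 °C/min ramp to obtain Tm.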

SMILES	IC50 [1]	IC50 [2]	CC50 [3]	Ratio CC50/IC50 [4]	MCC [5]	EC50 [6]	EC50 [7]	EC50 [8]	EC50 [9]	EC50 [10]	EC50 [11]	EC50 [12]	EC50 [13]	MCC [14]	EC50 [15]	EC50 [16]	EC50 [17]	EC50 [18]	EC50 [19]	EC50 [20]	also measured
CCOC(=O)c1c(C)nc(NCCCCNc2ccnc3cc(Cl)ccc23)nc1-c1ccccc1	0.202 µM	0.0261 µM	0.9 µM	34.41	> 100 µM	> 100 µM	> 100 µM	> 100 µM	> 100 µM	> 100 µM	> 100 µM	> 100 µM	> 100 µM	> 20 µM	> 100 µM	> 100 µM	> 0.16 µM	> 0.16 µM	> 0.16 µM	2 µM	CC50 [21]: 1.84 µM; EC50 [22]: 4 µM; EC50 [23]: > 20 µM; CC50 [24]: 13.9 µM; EC50 [25]: > 4 µM; EC50 [26]: > 2 µM; EC50 [27]: > 2 µM; log Ks [28]: 4.67; inhibition [29]: 100%; Tm [30]: 63 °C
Cc1nc(NCCCCNc2ccnc3cc(Cl)ccc23)nc(-c2ccccc2[N+](=O)[O-])c1C(=O)OC(C)C	0.0182 µM	0.0036 µM	2.3 µM	638	100 µM	> 20 µM	> 20 µM	> 20 µM	> 20 µM	> 20 µM	> 4 µM	> 4 µM	> 4 µM	20 µM	> 20 µM	> 20 µM	> 0.8 µM	> 0.8 µM	> 0.8 µM	> 4 µM	CC50 [21]: 4.4 µM; EC50 [22]: 4 µM; EC50 [23]: > 4 µM; CC50 [24]: 27.2 µM; EC50 [25]: > 20 µM; EC50 [26]: > 2 µM; EC50 [27]: > 2 µM; log Ks [28]: 3.39; inhibition [29]: 100%; Tm [30]: 62.5 °C
